Assay results as given in the EternaBench riboswitch data.

System: MS2 coat protein
Experiment: apparent Kd, MS2 coat protein; higher = weaker binding; RNA-MaP array; FMN 200 µM where present
Method in brief: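 Designs on Illumina sequencing-chip clusters, transcribed by stalled E. coli RNA polymerase, were exposed to SNAP-549-labelled MS2 coat protein in doubling steps from 0.7 or 1.5 nM up to 3 µM, without and then with constant ligand. The buffer held 100 mM Tris-HCl pH 7.5, 80 mM KCl, 4 mM MgCl2, BSA, DTT, yeast tRNA and Tween-20. Apparent Kd values are medians of filtered per-cluster binding-curve fits to green signal normalised to red-channel RNA signal and control-cluster median Fmax.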

[1] = designed as: OFF switch for flavin mononucleotide, no ligand
[2] = ligand present: flavin mononucleotide, designed as: OFF switch for flavin mononucleotide
[3] = designed as: ON switch for flavin mononucleotide, no ligand
[4] = ligand present: flavin mononucleotide, designed as: ON switch for flavin mononucleotide

Sequence | apparent Kd [1] [µM] | apparent Kd [2] [µM] | apparent Kd [3] [µM] | apparent Kd [4] [µM]
AAAAUGUCAGGAUAUGCGAAGGCAUCUGACAGAUGAGGAUUGCAGAAGGGACAUGAGGAUCACCCAUGUAAAAA | 0.0403 | 0.0475 | – | –
GGCCCGGGAGGAUAUACAUGAGGAUCACCCAUGUGCUUCGGCUUGAUCAAGUUGAAGUGUAGAAGGCCCGGGCC | 0.0142 | 0.021 | – | –
ACAUGAGGAUGAGGAUAUUCAUACAUGAGGAUAGAAGAAGGCAUACAUGAGGAUCACCCAUGUAUACACAUGAGGAUCGCCCAU | 0.0371 | 0.0473 | – | –
GGUGCGUAUGUGAGGAUAUGCUGGUCCUUGGCUCGGCAGAAGGCACAUGAGGAUCACCCAUGUGGUGUCGUUCC | 0.0525 | 0.222 | – | –
GGCUGUCGGUCGGGUCAUCCACAUGAGGAUCACCCAUGUAGGAGAAGGGUCCGCCAGGCUUGUGGAUAGGAUAUCCUAGAAUGA | 0.00545 | 0.00552 | – | –
GAUCCGUCUGUUAGGAUAUGCUUUGGGCUUCCGCAGUAGAAGGAACAUGAGGAUCACCCAUGUCCGAUGCCGUC | 0.0334 | 0.043 | – | –
GCCCGUGCGGAGGAUAUUGAUAUCCCAGUCUAUCAAGAAGGCUGCACAUGAGGAUCACCCAUGUGACCUGUGCU | 0.0188 | 0.0517 | – | –
UUGUUAUAUGUAGGAUAUGCAUAUUAUUAUUGUGCAGAAGGACAUGAGGAUCACCCAUGUAUAUUAUUAUUAUAUAUUAUAUAU | 0.0314 | 0.046 | – | –
AGGGUGGGCUCAGGAUAUCAGGAAGGGAUGUGGACAUGAGGAUCACCCAUGUACCAGUGUUGUUAUGAGAAGGGAGAUAUUGUA | – | – | 0.0167 | 0.0135
GGGUACAUCGGAGGAUAUCAUGUAUAUACAUGAGGAUCACCCAUGUCGUACGAGAGUACGGAGAUUGAGAAGGCCGAUGUACCG | – | – | 0.0394 | 0.0144
UGGGACUAGGGAGGAUAUGGGAAGAUACAUGAGGAUCACCCAUGUUUAAGAAUGCCGAGAGGCAACUAGAAGGCCCUAGUACCU | – | – | 0.446 | 0.0204
AAACUGUGAGGAUAUGGUGAGUAGUGCCUGAGCGCUGCUCACCAGAAGGCACAUGAGGAUCACCCAUGUAUAAA | 0.0255 | 0.0747 | – | –
AAGAUGUAAGGAUAUGCUGCUCGUCACUUGCGUGAUGAGUAGCAGAAGGUACAUGAGGAUCACCCAUGUAAAGA | 0.0304 | 0.0433 | – | –
GGUGUCAUCGAGAAGGCCUCAACAUGAGGAUCACCCAUGUUGUAAUAUGGGAGGAUAUCGAUGAUACAGCUACGUUUCGUAGCG | – | – | 0.0199 | 0.00657
CGGGCUGCCAGAGGAUAAUGGACAUGAGGAUCACCCAUGUGUCAGGAUAUGGGUUUCACAUGGACUCAGAAGGGACCAGCCCGA | – | – | 0.0825 | 0.0224
GCUUCACAUGAGGAUCACCCAUGUCUUCGGAGUCGAGGAUAUGGUAACUGUAAACAGUUGCCAGAAGGCGAGGAGC | – | – | 0.0596 | 0.0355
GGAUAGGACAGAGGAUAUACAGAUAGGAUCUACUAUCAAACAAUCCUGACAUGAGGAUCACCCAUGUAGAAGGCUGUCCUAUCG | 0.0246 | 0.0851 | – | –
ACGAAGAUACAGAAGGGUAAAGUAGUUAAUUAUAAGUAGGAAAUGCUCUACAGGAUAUGUUAGACAUGAGGAUCACCCAUGUAC | – | – | 0.0307 | 0.0131
GUGUAGUCAGGAUAUACAUAGGAAGAGAAGAGAAGAGAAGUACAUGAGGAUCACCCAUGUAGAAGGGACAGUGU | 0.0243 | 0.0251 | – | –
CUGCUAAUAGGAUAUGCUAGGGAGGCUUCACGUUAGCAGGAACAUGAGGAUCACCCAUGUAGAAGGAUUGUAGA | 0.0302 | 0.0213 | – | –
GAAUAGGCAGGAUAUACAUGAGGAUCACCCAUGUGCUUGCGAUCGGCAAGCGAACAACGUAGAAGGGCCUUAAC | 0.0162 | 0.0373 | – | –
UGUCGGAGCAGAGGAUAUUACAUGAGGAUCACCCAUGUAUGAACCAAUAGCUGGAAACAGCAAGGUAAGAAGGCUGCUCCGACA | 0.00524 | 0.00998 | – | –
GCCUCAUAGUAGAAGGGACUUUUACAGUAAUGUUUUUAGUGUAAAUAACAUGAGGAUCACCCAUGUCAGGAUAUACUAAGAGGC | 0.00582 | 0.00635 | – | –
AAACACGGACAUGAGGAUCACCCAUGUGGCGAAAGCCUUGGGAGAAGGUAUUAUGCAAAGCAUUAUAAGGAUAUUCAUACCGUG | – | – | 0.821 | 0.187

Sequence | apparent Kd [1] [µM] | apparent Kd [2] [µM] | apparent Kd [3] [µM] | apparent Kd [4] [µM]
AACUGGUGUGAGAAGGGACGUAUCUCCAUGAGGGCAGGGCUAUUAGAGAAGUCAGGAUAUCACAUGAGGAUCACCCAUGUGACG | 0.00833 | 0.00902 | – | –
AUGUUACAUGAGGAUCACCCAUGUGAGGAUAUGUGUACCGGUAAAAAAGUGAUUGGCCACAGAAGGCAUUUGGA | 0.0332 | 0.0357 | – | –
UCAUGCAUAGCGAUAUGAUCGAGAGAUCAUGUCGCUAAAUUUAGAAGGACAUGAGGAUCACCCAUGUAGGAUAUGGGAGCAUGU | – | – | 0.535 | 0.0632
GGGCUGUCAGGAUAUUGAUCGUGAUCGGAAAUGAUCGUGAUCGAGAAGGGACAUGAGGAUCACCCAUGUGGCCC | 0.0308 | 0.033 | – | –
UGACUGAUAUAGAAGGGUAUGUGGGAAUUACAUGAGGAUCACCCAUGUUUUAUAGGAUAUGUAUAUAGUUUUUAAUCAAGUUUA | 0.0482 | 0.0368 | – | –
AUGAGAAAAGCAGGAUAUCUAUUGUCUCAGAAACAUGAGGAUCACCCAUGUAGAGAAGGGCUAAGACCGACUCUUCGGAGUUGA | 0.00966 | 0.00977 | – | –
AUACGGGCUAACAUGAGGAUCACCCAUGUGUUAUACUUAAUAUAGGAUAUGUUUAUACUUUUUGGGCAGAAGGAUGGCCCGUAU | – | – | 0.0535 | 0.0449
GCACGAUCCUCAGGAUAUCACUGAAACAUGAGGAUCACCCAUGUGCGCAGAUGAGAAGGGAGGACUCCGUCUGACUAAAAGUUA | – | – | 0.113 | 0.00995
AUUUGCCUAGGAUAUACUCGGGCCCGCUCAUACUCCAAUGGACAUGAGGAUCACCCAUGUAGAAGGAGGAACCA | 0.016 | 0.02 | – | –
UCGGCGCGAGGAUAUACGUUUGCUUUUUUGUGUCGUUGCGUACAUGAGGAUCACCCAUGUAGAAGGCGCGCCGC | 0.0175 | 0.0836 | – | –
UGCACAUGAGGAUCACCCAUGUAUUGUUCGGUUAAUAGAAGUGAGGAUAUGCUUAAAAUAAGGUAGCAGAAGGCACUGGGUUCA | – | – | 0.0278 | 0.0295
CAGUACUGAGGAUAUACAUGAGGAUCACCCAUGUGCUCAAAGUAGGAUACUACUAUUAGUAGAAGGCAGUACUG | 0.0222 | 0.214 | – | –
UCGACCAGCGCCAGUCGAACAUGAGGAUCACCCAUGUACUCCAGAAGGCCGCCCAAGUACGGAGUGGAGGAUAUGGAAGUUCUC | – | – | 0.0473 | 0.0263
UAUAUGUCAGGAUAUCGAUUGGUACGGGAUUCGGUACUGGUUGAGAAGGGACAUGAGGAUCACCCAUGUUUUUC | 0.0378 | 0.162 | – | –
CGCACUUAGCGAGGAUAUGUAAAACAUGAGGAUCACCCAUGUGAUUUAGUAUCAAUUUUAAUGAAACAGAAGGCGCUUAGUGCG | 0.00826 | 0.00891 | – | –
CCGUAAGAGCGGACAUGAGGAUCACCCAUGUAAGAGUCAUCCAGAAGGUCAGCGCUAAAUGGAAUGAAGGAUAUGGAGUGGGUC | – | – | 0.668 | 0.357
GUAUGAUUAAGAGGAUAUAUACAACAUGAGGAUCACCCAUGUACCCGUGUAGUAGAAGGUUUGUUUUUAUAUAAUAAUAUAAUU | – | – | 0.0266 | 0.0191
UCAACCAGCGCCAGUUGAACAUGAGGAUCACCCAUGUACUCCAGAAGGCCGCCCAAGAACGGAGUGGAGGAUAUGGAGGUUCUC | – | – | 0.0285 | 0.0185
GUAGCAUACCAAGGAUAUUCAGGGCUUGGAUAGACAUGAGGAUCACCCAUGUGGCGAAAGUCAAGGGAGAAGGUGGUAUGCUAC | – | – | 0.0176 | 0.0135
CUGGGUUAGGAGAAGGGCUAGAGUGUGAUAUAUUUGCCCGCGAGCACAUGAGGAUCACCCAUGUAGCAGGAUAUCCAAACCGGU | 0.00733 | 0.0195 | – | –
UGUCGGAGCAGAGGAUAUUACAUGAGGAUCACCCAUGUAUGAACCAAUAGCUGGAAACGGCAAUGUAAGAAGGCUGCUCCGACA | 0.0131 | 0.171 | – | –
AUGGUACAUGAGGAUCACCCAUGUCAGGAUAUCGGCUGUGACGUGAAAAGAGUGUUAGCGAGAAGGGACUGCAA | 0.0373 | 0.0431 | – | –
UAAAGCGUAGAUAAUUAUGUUACAUGAGGAUCACCCAUGUCAUAGGAUAUGCAGUGGAAUACACUGCAGAAGGAUGAAUCGCAG | 0.0249 | 0.0333 | – | –
GGGUACAUCGGAGGAUAUCAUGUAAAUACAUGAGGAUCACCCAUGUCGAUGGAGACUUCGGAGAUUGAGAAGGCCGAUGUACCG | – | – | 0.434 | 0.0278
